Screening results deposited in PubChem BioAssay by The Scripps Research Institute Molecular Screening Center.
OXTR potentiator – human OXTR potentiation; AID 2445; activation, % at 3 µM; CHO-OTR cells, Fluo-8 calcium fluorescence, potentiator mode; 0% = oxytocin EC15, 100% = EC100; actives 0.061% (n = 320,000); P30559;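 active = activation above that plate's cutoff, the mean activation of tested compounds plus 3 SD, cut at about 6.6% in these data, passing the limit was not always enough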;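 also: 100% uses oxytocin at 75 nM as the full agonist control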
Target sequence (P30559 whole entry, looked up): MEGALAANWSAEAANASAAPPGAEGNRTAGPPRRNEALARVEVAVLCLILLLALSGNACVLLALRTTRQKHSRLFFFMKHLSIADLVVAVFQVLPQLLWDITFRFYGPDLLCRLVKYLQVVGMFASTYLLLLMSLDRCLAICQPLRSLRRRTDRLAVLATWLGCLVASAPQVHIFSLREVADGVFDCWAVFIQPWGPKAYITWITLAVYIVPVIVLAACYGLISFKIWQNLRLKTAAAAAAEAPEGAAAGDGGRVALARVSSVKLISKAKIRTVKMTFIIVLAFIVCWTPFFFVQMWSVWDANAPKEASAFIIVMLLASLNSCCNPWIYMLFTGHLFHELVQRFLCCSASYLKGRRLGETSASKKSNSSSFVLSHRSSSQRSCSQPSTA
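Measured by – Fluo-8 calcium dye fluorescence · Test system – human OTR in CHO cells · Dosing – one concentration, 3.0 µM compound · Controls – EC15 oxytocin alone as 0%, 75 nM oxytocin as 100% · Evaluation – normalized max/min fluorescence ratio, % activation · Timing – 6 min pre-incubation, 100 s read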
zfTRPN1 agonist – zebrafish TRPN1 (NompC) channel agonism; HEK293 zebrafish TRPN1-YFP, Fluo-8 calcium fluorescence; 100% = response to 87 µM carbachol; activation, % at 3 µM; actives 0.18% (n = 220,000); AID 1424;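 active = activation above its plate's cutoff, the mean activation of test wells on that plate plus 3 SD, cut at about 19% in these data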;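 also: 0% = DMSO alone and 100% = 87 µM carbachol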
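Material – zebrafish TRPN1-YFP in HEK293 cells · Doses – 3 µM single point · Schedule – dye 1 h 37 °C plus 30 min RT · Signal – Fluo-8 calcium fluorescence, excitation 470-495 nm, emission 515-575 nm · Read-out – % activation versus carbachol response · Control set – carbachol high, DMSO low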
TRPML3 ag – human mucolipin-3 channel agonism; HEK293 TRPML3-YFP, Fluo-8 calcium fluorescence; 100% = the carbachol control signal; activation, % at 3 µM; actives 0.29% (n = 220,000);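 active = activation above its plate's cutoff, the mean activation of the plate's test wells plus 3 SD, cut at about 12% in these data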;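 also: 0% = DMSO only wells and 100% = carbachol wells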
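Material: HEK293 cells stably carrying human TRPML3-YFP; compound dosing: single dose, 3 µM final nominal compound, 0.3% DMSO final; incubation: 1-h 37 °C dye load, 5-s basal, 120-s post-compound reads; technique: Fluo-8 intracellular calcium fluorescence, excitation 470-495 nm, emission 515-575 nm; read-out basis: percent activation from peak-to-basal fluorescence ratio, scaled between DMSO and carbachol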
V1R ag counter – counter-screen for oxytocin receptor agonists: human V1a receptor agonists | actives 0.25% (n = 320,000) | P37288 | CHO-V1R cells, Fluo-8 calcium fluorescence, agonist mode; 0% DMSO, 100% 3 nM vasopressin | activation, % at 3 µM | AID 2797;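 active = activation above the mean activation of all tested compounds plus 3 SD, per screening run, cut at about 20% in these data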;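 also: signal is peak over basal fluorescence ratio across a 100 second FLIPR read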
OXTR agonist – agonists of human oxytocin receptor; actives 0.32% (n = 320,000); activation, % at 3 µM; P30559; CHO-OTR cells, Fluo-8 calcium fluorescence; normalized: DMSO 0%, oxytocin 100%;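 active = activation above the mean of all tested compounds plus 3 SD, cutoff set per screening run, cut at about 20% in these data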;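 also: peak over basal fluorescence ratio from a 100 s FLIPR kinetic read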
OXTR ag confirm – human OXTR agonism, confirmation. shares compounds with OXTR agonist. CHO-OTR cells, Fluo-8 calcium fluorescence, agonist. activation, % at 3 µM. actives 20% (n = 390). AID 434963;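 active = mean activation above about 20% derived from the earlier single-dose screen, limit read from the data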;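 also: peak over minimum fluorescence ratio per well during a 100 second FLIPR read; 0% = DMSO alone and 100% = oxytocin high control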
V1R ag counter 3x – counter-screen for oxytocin receptor agonists: V1a receptor agonists | shares compounds with OXTR agonist | CHO-V1R cells, Fluo-8 calcium fluorescence, agonist | activation, % at 3 µM | actives 10% (n = 390);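 active = mean activation over triplicate exceeds the hit threshold set in the earlier primary screen, cut at about 20% in these data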;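 also: peak over basal fluorescence ratio within a 100 second read; 0% = DMSO alone and 100% = 3 nM vasopressin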
* hit, by the source's call; nt = not tested or not shown; ! = repeats disagree. Rows were chosen to be rich in hits. Some 0.58% of all compounds tested hit in one or more screens of this group.

SMILES	OXTR potentiator	zfTRPN1 agonist	TRPML3 ag	V1R ag counter	OXTR agonist	OXTR ag confirm	V1R ag counter 3x
COc1cc2nc(C3CCC3)n(NC(=O)C3CCCC(OC)C3)c(=O)c2cc1OC (stereo not given)	-5	nt	nt	0	-1	nt	nt
CC(=O)c1sc2nc(-c3cccs3)cc(C(F)(F)F)c2c1N	-18	12	5	14	27*	40*	52*
CC1=CC(=O)C=C(C)C1=NOS(=O)(=O)c1ccccc1	nt	4	7	nt	nt	nt	nt
Cc1[nH]c2ccccc2c1C(=O)CSc1ccc(Cl)cc1	-22	0	1	1	-1	nt	nt
COc1ccccc1N1C(=O)c2cccc3c(C(=O)O)ccc(c23)C1=O	5	-1	0	0	2	nt	nt
COc1ccc(C2C(C(=O)c3cccs3)=C(O)C(=O)N2c2cccc(C)n2)cc1 (stereo not given)	-5	-1	0	0	0	nt	nt
COC(=O)c1sc(NC(=O)c2cc(-c3ccccc3)nc3ccccc23)c(C#N)c1C	-23	3	0	11	20*	17	13
CCN1CCN(S(=O)(=O)c2ccc(C)c([N+](=O)[O-])c2)CC1	-6	1	0	0	0	nt	nt
COC(=O)C1=C(C)N(Cc2ccccc2)C(=NCc2cccc(Cl)c2)N[C@H]1c1cccc(F)c1	-10	nt	nt	13	22*	12	6
CC(NCc1ccc(-c2ccccc2)cc1)C(O)c1ccccc1 (stereo not given)	-6	0	1	12	23*	3	4
CNc1nc2cc([N+](=O)[O-])c([N+](=O)[O-])cc2nc1NC	-11	27*	9	11	26*	23*	16
O=c1cc(Nc2ccc3c(c2)OCCO3)[nH]c(=O)n1C1CCCCC1	-11	2	1	3	4	nt	nt
Cc1ccc(C(=O)N2CCN(c3ccccc3)CC2)cc1S(=O)(=O)N1CCOCC1	-11	nt	nt	1	0	nt	nt
Cc1ccc(CNC(=O)Cn2nnc(C(=O)Nc3cccc(C)c3C)c2N)cc1	-6	nt	nt	2	2	nt	nt
Cc1ccc(Cl)cc1N1CCN(CC(=O)Nc2ccc(CN3CCCCC3)cc2)CC1	-14	14	9	12	28*	19	13
COC(=O)C1=C(C)N(Cc2ccccc2)C(=NCc2ccccc2)N[C@H]1c1cccc(C(F)(F)F)c1	-5	nt	nt	10	22*	12	4
OCc1cn(-c2ccccc2)nc1-c1ccc(-c2nn(-c3ccccc3)cc2CO)cc1	-10	0	1	5	1	nt	nt
Cc1ccc(C)c(N2CCN(C(=O)c3cccn4c(=O)c5sccc5nc34)CC2)c1	-13	0	1	9	31*	10	5
Fc1ccc2[nH]c3c(NCc4ccccc4)ncnc3c2c1	-21	nt	nt	7	24*	17	13
COc1ccc(C2C(C(=O)c3ccco3)=C(O)C(=O)N2c2nnc(C)s2)cc1 (stereo not given)	3	3	1	4	3	nt	nt
COc1cccc(NC(=O)Nc2nc(SC(C)(C)C)ns2)c1	-26	nt	nt	18	23*	13	11
COC(=O)c1cccc(NC(=S)NCc2ccc(Cl)cc2)c1	-13	15	9	20	21*	15	11
CCOc1ccccc1N1CCN(S(=O)(=O)c2ccc(F)c(F)c2)CC1	-13	-1	1	-2	-3	nt	nt
CCOC(=O)Cc1csc(NC(=O)Nc2cccs2)n1	-22	nt	nt	15	12	nt	nt
CCn1c2ccccc2c2cc(CNCc3ccc(OC)cc3OC)ccc21	-12	0	1	5	23*	5	2
SMILES	OXTR potentiator	zfTRPN1 agonist	TRPML3 ag	V1R ag counter	OXTR agonist	OXTR ag confirm	V1R ag counter 3x
OC(CNC1CCCc2ccccc21)COc1ccc2ccccc2c1 (stereo not given)	-16	1	0	7	11	nt	nt
Cc1nc(SCC(=O)Nc2c(C)nn(C)c2C)c2cnn(-c3ccccc3)c2n1	-17	1	0	6	23*	7	8
CN(CCOc1ccccc1)CC(=O)Nc1ccc(S(=O)(=O)N2CCCC2)cc1	-1	2	1	2	1	nt	nt
CC(C)(C)C(=O)N1CCN(S(=O)(=O)c2ccc3c(c2)OCCCO3)CC1	-15	nt	nt	6	6	nt	nt
Cc1cccc(Cn2c(NCCO)nc3c2c(=O)n(C)c(=O)n3C)c1	3	1	1	1	-1	nt	nt
CN[C@H]1CC[C@@H](c2ccc(Cl)c(Cl)c2)c2ccccc21	-19	2	3	9	21*!	3	6
O=C(COc1ccc(/C=N/NC(=O)c2ccccc2)cc1)Nc1ccc([N+](=O)[O-])cc1	-8	4	0	0	0	nt	nt
O=C(CNC(=O)c1cccs1)Nc1ncccc1O	4	nt	nt	1	1	nt	nt
Cc1ccc(NCc2nnc(SCC(=O)c3ccc4c(c3)OCCO4)o2)c(C)c1	-2	1	0	1	3	nt	nt
Cc1cccc(NC(=O)C2(c3ccccc3)CCOCC2)c1	-5	0	1	-1	-2	nt	nt
COc1cccc(/C=N/Nc2snc(SC)c2C#N)c1O	-10	11	10	13	21*	20*	11
CSC1=NSC2=NC(=O)/C(=C\c3coc4ccccc4c3=O)C(=N)N12	-11	29*	15*	18	26*	329*	488*
N#Cc1cn(-c2ccccc2)nc1-c1ccc2c(c1)OCCO2	-2	-2	0	0	-1	nt	nt
CCc1ccc(Nc2cc(=O)n(C3CCCCC3)c(=O)[nH]2)cc1	-16	8	7	17	25*	33*	30*
O=C(c1ccncc1)c1ccc(N2CCN(C3CC(=O)N(Cc4ccccc4)C3=O)CC2)cc1 (stereo not given)	-24	10	5	17	19	nt	nt
CC(=O)Nc1ccc(NC(=O)c2cccc3ccccc23)cc1	-13	nt	nt	0	0	nt	nt
N#C/C(=C\c1ccc(N2CCOCC2)o1)C(=O)NCCc1ccccc1	-14	26*	14*	19	21*	23*	46*
c1ccc(COc2ccc(OCCCNC3CCCC3)cc2)cc1	-16	1	2	13	21*	13	2
COCc1nnc(SCC(=O)Nc2cccc(Cl)c2C)n1-c1ccccc1	-7	-1	0	0	2	nt	nt
COc1cccc2c1C(=O)c1c(O)c3c(c(O)c1C2=O)C[C@@](O)(C(=O)CO)C[C@@H]3O[C@H]1C[C@H](N)[C@@H](O)[C@H](C)O1	-12	nt	nt	18	23*	11	20
CC(=O)n1cc(N(C(=O)CCl)c2ccc([N+](=O)[O-])cc2)c2ccccc21	-4	4	2	5	10	nt	nt
OC(c1cc(C(F)(F)F)nc2c(Cl)cc(Cl)cc12)C1CCCCN1 (stereo not given)	-15	2	2	9	23*	9	5
